Laboratory results taken from ChEMBL document CHEMBL1128454, “Cyclization-activated prodrugs: N-(substituted 2-hydroxyphenyl and 2-hydroxypropyl)carbamates based on ring-opened derivatives of active benzoxazolones and oxazolidinones as mutual prodrugs of acetaminophen” (J Med Chem, 1995).

Assays:
[1] = Compound was evaluated for its rate constant (Kp) which are average values of Kobs measured in the pH range 10-11 at 25 degree C (micro = 0.5 M ).; format: ADME
Outline: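 Spectrophotometric hydrolysis in aqueous NaOH or carbonate/borax buffers, 25 °C, ionic strength 0.5 M. kp is the average of kobsd values measured over pH 10-11 (the pH-independent plateau). kobsd came from first-order ln(OD) vs time plots. Error in each rate constant about ±3%.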

[2] = Compound was evaluated for pKa; format: physicochemical
Outline: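 Apparent kinetic pKa obtained by fitting the pH-rate profile (log kobsd vs pH, UV-monitored hydrolysis in NaOH and carbonate, borax, Tris or phosphate buffers) to a rate law combining the pH-independent constant with the acid dissociation constant of the prodrug hydroxyl.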

[3] = Compound was evaluated for its hydrolysis half life obtained from the relation Kobs was measured in a pH 7.4 phosphate buffer at 37 degree C (micro = 0.5 M ).; format: ADME; conditions: for half-life: phosphate buffer
Outline: (§1)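 Prodrug hydrolysed in pH 7.40 phosphate buffer at 37 °C (some runs at 25 °C) and monitored by UV spectrophotometry until product formation, about 10 half-lives. First-order kobsd from ln(OD) vs time, with pH checked before and after. Half-life taken as 0.693/kobsd.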

[4] = its hydrolysis half life in human plasma (pH 7.4); format: ADME, organism-based
Outline: (§2)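 Prodrug in acetonitrile or dioxane added to 0.05 M phosphate buffer pH 7.40 containing 80% human or rat plasma, about 0.04 mg/mL initial, at 37 or 25 °C. Aliquots quenched and deproteinized with 0.05 M methanolic HCl, centrifuged, then analysed by reversed-phase HPLC with diode-array detection. First-order constants from ln plots of drug or prodrug concentration vs time.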

[5] = its hydrolysis half life in phosphate buffer (pH 7.4); format: ADME; outline: as §1
[6] = its hydrolysis half life in rat plasma (pH 7.4); format: ADME, organism-based; outline: as §2
[7] = its bimolecular rate constant (KOH) at 25 degree C (m = 0.5); format: ADME
Outline: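 Hydrolysis followed by UV spectrophotometry in aqueous NaOH or buffer (carbonate, borax, Tris, phosphate) at 25 °C, ionic strength 0.5 M. Second-order constant kOH taken from the linear plot of kobsd vs [OH-] over the pH-dependent region. kobsd came from ln(OD) vs time plots. pH in the cell was read before and after reaction.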

| SMILES | Kp [1] [s⁻¹] | pKa [2] | half-life [3] [min] | also measured |
| --- | --- | --- | --- | --- |
| CC(=O)Nc1ccc(OC(=O)Nc2cc(C(=O)c3ccccc3)ccc2O)cc1 | 0.0221 | 9.49 | 0.233 | half-life ([4]; read-out: T1/2): 10.2 min; half-life [5]: 0.233 min; half-life ([6]; read-out: T1/2): 2.9 min |
| O=C(Nc1cc(Cl)ccc1O)OCC(Cl)(Cl)Cl | 1.14 | 12.7 | 276000 | half-life ([4]; read-out: T1/2): 10.1 min; half-life ([6]; read-out: T1/2): 7.5 min |
| COc1ccccc1OCC(CNC(=O)Oc1ccc(NC(C)=O)cc1)OC (configuration not stated) | – | – | – | half-life ([4]; read-out: T1/2): 134 min; half-life [5]: 502 min; half-life ([6]; read-out: T1/2): 153 min |
| O=C(Nc1cc(Cl)ccc1O)Oc1ccccc1 | 0.169 | 10 | 0.2 | – |
| COc1ccc(Cl)cc1NC(=O)Oc1ccc(NC(C)=O)cc1 | – | – | – | KOH [7]: 510 M⁻¹ s⁻¹ |
| C#CCOC(=O)Nc1cc(Cl)ccc1O | 0.00025 | 13.6 | – | T1/2 ([3]; buffer): 108 min |
| CC(=O)Nc1cccc(OC(=O)Nc2cc(Cl)ccc2O)c1 | 0.279 | 9.38 | 0.125 | – |
| O=C(Nc1cc(Cl)ccc1O)OCC(Cl)Cl | 0.000806 | 13.2 | 42.5 | half-life ([4]; read-out: T1/2): 105 min; half-life ([6]; read-out: T1/2): 53.8 min |
| CCOC(=O)Nc1cc(Cl)ccc1O | 8.63e-07 | 16 | 418000 | – |
| O=C(Nc1cc(Cl)ccc1O)OCCCl | 2.75e-06 | 14.3 | – | – |
| CC(C)(C)OC(=O)Nc1ccc(OC(=O)Nc2cc(Cl)ccc2O)cc1 | 0.184 | 9.8 | 0.187 | – |
| O=C(Nc1cc(Cl)ccc1O)OCC(F)(F)F | 0.014 | 12.4 | 2.58 | – |
| CNC(=O)Oc1ccc(NC(C)=O)cc1 | – | – | – | KOH [7]: 11.5 M⁻¹ s⁻¹ |
| O=C(Nc1cc(Cl)ccc1O)Oc1cccc(Cl)c1 | 0.503 | 9.02 | 0.0634 | – |
| CC(=O)Nc1ccc(OC(=O)Nc2cc(Cl)ccc2O)cc1 | 0.205 | 9.49 | 0.118 | half-life [4]: 1.1 min; half-life [5]: 0.118 min; half-life [6]: 0.833 min |
| COc1ccccc1OCC(O)CNC(=O)Oc1ccc(NC(C)=O)cc1 (configuration not stated) | – | – | – | half-life ([4]; read-out: T1/2): 59 min; KOH [7]: 10.5 M⁻¹ s⁻¹; half-life [5]: 371 min; half-life ([6]; read-out: T1/2): 58 min |
| CC(=O)Nc1ccc(OC(=O)Nc2ccc(C(=O)c3ccccc3)cc2O)cc1 | 0.119 | 9.49 | 0.0965 | half-life [4]: 1 min; half-life [5]: 0.097 min; half-life [6]: 0.233 min |
| CC(=O)Nc1ccc(OC(=O)NCC(O)COc2cc(C)cc(C)c2)cc1 (configuration not stated) | – | – | – | half-life ([4]; read-out: T1/2): 45 min; half-life [5]: 416 min; half-life ([6]; read-out: T1/2): 62 min |

Continued, in another order:

| Kp [1] [s⁻¹] | pKa [2] | half-life [3] [min] | SMILES | also measured |
| --- | --- | --- | --- | --- |
| 0.0976 | 10.2 | 0.37 | COc1ccc(OC(=O)Nc2cc(Cl)ccc2O)cc1 | – |
| 0.7 | 8.97 | 0.0518 | O=C(Nc1cc(Cl)ccc1O)Oc1cccc(C(F)(F)F)c1 | – |
| 1.05e-06 | 15.5 | 105000 | COC(=O)Nc1cc(Cl)ccc1O | – |
| 0.0806 | 10.4 | 0.383 | Cl.Nc1ccc(OC(=O)Nc2cc(Cl)ccc2O)cc1 | – |
| 5.93e-06 | 14.2 | – | CC#CCOC(=O)Nc1cc(Cl)ccc1O | – |
